Calls of active or inactive are those of the source. The rule behind the calls is not given here.
What was measured:
[1] = Mutagenic activity in Salmonella typhimurium TA98 assessed as […] increase in number of revertants at 25 ug/plate after 48 hrs by Ames test; format: toxicity; settings: salmonella enterica subsp. enterica serovar typhimurium
Summary of the method: (§1)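 TA98 pre-incubation Ames test without listed S9: 50 µL test solution, 500 µL 0.1 M phosphate pH 7.4 and 100 µL bacteria (2 × 10^9/mL), 60 min. Top agar with trace histidine/biotin, then 48 h at 37 °C and revertant count. Doses fall by thirds from the minimum toxic dose; DMSO and 4-NPD (20 µg/plate) controls; two independent experiments, means ± SD.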

[2] = Mutagenic activity in Salmonella typhimurium TA98 assessed as […] increase in number of revertants at 75 ug/plate after 48 hrs by Ames test; format: toxicity; settings: salmonella enterica subsp. enterica serovar typhimurium; summary of the method: as §1
[3] = test system: Rattus norvegicus; assay: Induction glutathione-CYP1A1 in rat liver at 15 mg/kg, po qd by EROD assay; format: functional
Summary of the method: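 Rat liver CYP1A1 read as EROD activity: fluorescence increase from resorufin released from 7-ethoxyresorufin, in 100 mM phosphate buffer pH 7.6 with 250 µM NADPH. Oral dosing for 15 days over 3 weeks; change in specific activity expressed as % of basal-diet control, n = 5, means ± SE, Student's t-test.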

[4] = Mutagenic activity in Salmonella typhimurium TA98 assessed as […] increase in number of revertants at 3 ug/plate after 48 hrs by Ames test; format: toxicity; settings: salmonella enterica subsp. enterica serovar typhimurium; summary of the method: as §1
[5] = Mutagenic activity in Salmonella typhimurium TA98 assessed as […] increase in number of revertants at 8 ug/plate after 48 hrs by Ames test; format: toxicity; settings: salmonella enterica subsp. enterica serovar typhimurium; summary of the method: as §1
[6] = Mutagenic activity in Salmonella typhimurium TA98 assessed as […] increase in number of revertants at 225 ug/plate after 48 hrs by Ames test; format: toxicity; settings: salmonella enterica subsp. enterica serovar typhimurium; summary of the method: as §1
[7] = test system: Rattus norvegicus; assay: Induction of quinone reductase activity in rat liver at 15 mg/kg, po qd; format: functional
Summary of the method: (§2)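 Oral dosing for 15 days over 3 weeks, then liver QR read as loss of 600 nm absorbance of DCPIP (80 µM) with 0.2 mM NADH, 5 µM FAD, 25 mM Tris–HCl pH 7.4, 6% BSA, 0.01% Tween 20. Specific activity expressed as % change from basal-diet control, n = 5, means ± SE, Student's t-test.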

[8] = test system: Rattus norvegicus; assay: Induction glutathione-S-transferase activity in rat liver at 15 mg/kg, po qd; format: functional
Summary of the method: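 Hepatic GST after oral dosing for 15 days over 3 weeks. Substrates 1 mM CDNB and 1 mM reduced glutathione in 100 mM phosphate buffer pH 6.5; CDNB–GSH conjugate followed at 340 nm. Specific activity given as % change from basal-diet control, n = 5, means ± SE, Student's t-test.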

[9] = test system: Rattus norvegicus; assay: Induction of quinone reductase activity in rat liver at 22.5 mg/kg, po qd; format: functional; summary of the method: as §2
[10] = test system: HT-29; assay: Cytotoxicity against human HT-29 cells; format: functional, cell-based
[11] = test system: Rattus norvegicus; assay: Induction glutathione-CYP1A1 in rat liver at 15 mg/kg, po qd by EROD assay
[12] = test system: Rattus norvegicus; assay: Induction glutathione-S-transferase activity in rat liver at 15 mg/kg, po qd
[13] = test system: MCF7; assay: Cytotoxicity against human MCF7 cells; format: functional, cell-based
[14] = test system: TK-10; assay: Cytotoxicity against human TK10 cells; format: functional, cell-based
[15] = test system: Rattus norvegicus; assay: Toxicity in Sprague-Dawley rat assessed as glutamic-oxalate transaminase level at 10 mg/kg/day, po (RVb = 71.4 +/- 7.8 U/L); settings: in vivo
[16] = test system: Rattus norvegicus; assay: Toxicity in Sprague-Dawley rat assessed as change in body weight at 10 mg/kg/day, po; settings: in vivo
[17] = test system: Rattus norvegicus; assay: Toxicity in Sprague-Dawley rat assessed as haemoglobin level at 10 mg/kg/day, po (RVb = 15.1 +/- 4.1 g/L); settings: in vivo
[18] = test system: Rattus norvegicus; assay: Toxicity in Sprague-Dawley rat assessed as glutamic-pyruvate level at 10 mg/kg/day, po (RVb = 22.8 +/-13.2 U/L); settings: in vivo
[19] = test system: Rattus norvegicus; assay: Toxicity in Sprague-Dawley rat assessed as leucocyte level at 10 mg/kg/day, po; settings: in vivo
[20] = test system: Liver microsomes; assay: Metabolic stability in rat liver microsome in presence of NADPH; format: ADME
Summary of the method: (§3)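 Female Wistar rat liver microsomes (100,000 × g pellet) at 1 mg/mL protein with 400 µM flavonoid (DMSO <1%). Incubated 0.5 h at 37 °C, with or without an NADPH-generating system (MgCl2, NADP+, glucose 6-phosphate, G6PDH) in 0.1 M phosphate pH 7.4, 1.5 mM EDTA. Heat-inactivated control included; triplicate; read by UV spectra and chromatography.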

[21] = target: T1, Quinone oxidoreductase (Homo sapiens) (UniProt Q08257); assay: Induction of quinone reductase activity in human MCF7 cells; format: cell-based
T1 sequence (whole entry): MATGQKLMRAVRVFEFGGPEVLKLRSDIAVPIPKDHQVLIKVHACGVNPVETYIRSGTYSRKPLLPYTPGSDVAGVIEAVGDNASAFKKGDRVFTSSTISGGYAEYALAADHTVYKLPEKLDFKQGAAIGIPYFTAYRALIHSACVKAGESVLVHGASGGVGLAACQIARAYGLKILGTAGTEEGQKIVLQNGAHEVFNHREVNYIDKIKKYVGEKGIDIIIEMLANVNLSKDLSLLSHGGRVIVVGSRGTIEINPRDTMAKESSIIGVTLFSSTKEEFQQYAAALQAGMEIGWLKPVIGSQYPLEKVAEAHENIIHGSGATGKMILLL
Summary of the method: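 QR induction in MCF-7 tumour cells at 40 µM, a level chosen from a flavone dose–response; result given as ratio of QR specific activity, treated/control.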

[22] = test system: Liver microsomes; assay: Metabolic stability in rat liver microsome; format: ADME; summary of the method: as §3
[23] = test system: Rattus norvegicus; assay: Toxicity in Sprague-Dawley rat assessed as change in body weight at 250 mg/kg, po; format: organism-based; parameters: dose 250 mg/kg, route oral; settings: in vivo
Summary of the method: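 Healthy female Sprague–Dawley rats (about 200 g, 5–7 per group) given a single oral dose by intragastric syringe, suspended in saline/Tween 80 (4:1); vehicle-treated controls included. Daily weighing and observation for 3 days, then sacrifice with clinical biochemistry, haematology and organ histology.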

[24] = dose 15.0 mg/kg, in the assay text read “at 15.0 mg/kg” for “at 22.5 mg/kg”

SMILES	Activity [3]	Activity [7]	Activity [8]	Activity [9, 24]	Activity [10]	Activity [13]	Activity [14]	Activity [16]	Activity [17]	Activity [19]	further results
O=C(/C=C/c1cccs1)c1ccccc1O	20%	10%	10%	–	–	–	–	–	–	–	Activity [1]: 19; Activity [2]: 13; Activity [4]: 15; Activity [5]: 16; Activity [6]: 14
O=C(/C=C/c1ccc(Cl)cc1)c1ccccc1O	–	–	–	20%	Active	inactive	Active	–	–	–	Activity [11]: -10%; Activity [12]: -20%
COc1ccc(/C=C/C(=O)c2ccccc2)cc1 [4-METHOXY CHALCONE]	-30%	10%	-10%	–	Active	inactive	Active	–	–	–	–
COc1ccc(/C=C/C(=O)c2ccccc2O)cc1OC	–	–	–	-20%	inactive	Active	Active	Non-toxic	9.3 g/L	9600 µL⁻¹	Activity [15]: 62.1 U/L; Activity [18]: 15 U/L
Nc1ccc(/C=C/C(=O)c2ccccc2O)cc1	–	–	–	0%	inactive	inactive	inactive	–	–	–	–
O=C(/C=C/c1ccc(Br)cc1)c1ccccc1O	–	–	–	128%	inactive	inactive	inactive	Non-toxic	8.4 g/L	7700 µL⁻¹	Activity [15]: 61.7 U/L; Stability [20]: Stable; Activity [21]: Active; Activity [11]: -80%; Stability [22]: Stable; Activity [12]: -30%; Activity [18]: 26 U/L
CSc1ccc(/C=C/C(=O)c2ccccc2)cc1	750%	20%	30%	–	inactive	inactive	Active	–	–	–	–
O=c1cc(-c2ccccc2Br)oc2ccccc12	–	–	–	–	inactive	Active	inactive	Non-toxic	9.6 g/L	4500 µL⁻¹	Activity [15]: 52.9 U/L; Activity [18]: 45.4 U/L
CN(C)c1ccc(/C=C/C(=O)c2ccccc2O)cc1	–	–	–	–	inactive	inactive	inactive	Non-toxic	11.5 g/L	5500 µL⁻¹	–
O=C(/C=C/c1ccccc1)c1ccccc1O [2'-HYDROXYCHALCONE]	-60%	10%	30%	–	Active	Active	Active	–	11.3 g/L	5200 µL⁻¹	Activity [1]: 17; Activity [2]: 20; Activity [21]: Active; Activity ([9]; dose 22.5 mg/kg): 10%; Activity [4]: 13; Activity [5]: 16; Activity [6]: 14; Activity [23]: Non-toxic
O=C(/C=C/c1ccc(Cl)cc1)c1ccccc1 [4-CHLORO CHALCONE]	40%	10%	-20%	–	Active	inactive	Active	–	–	–	–
O=C(/C=C/c1ccccn1)c1ccccc1O	–	–	–	13%	Active	Active	Active	–	–	–	Activity [1]: 16; Activity [2]: 17; Activity [21]: Active; Activity [11]: 10%; Activity [12]: 20%; Activity [4]: 13; Activity [5]: 17; Activity [6]: 18
COc1ccc(/C=C/C(=O)c2ccccc2O)cc1	–	–	–	60%	inactive	Active	Active	–	12.3 g/L	7300 µL⁻¹	Activity [15]: 52.2 U/L; Activity [11]: -40%; Activity [12]: -10%; Activity [18]: 13.2 U/L; Activity [23]: Non-toxic
O=c1cc(-c2ccc(Br)cc2)oc2ccccc12	–	30%	–	–	inactive	inactive	inactive	Non-toxic	–	–	–
O=C(/C=C/c1ccc2c(c1)OCO2)c1ccccc1O	–	–	–	30%	inactive	inactive	inactive	–	–	–	Activity [11]: -50%; Activity [12]: -20%
O=c1cc(-c2ccccc2)oc2ccccc12 [FLAVONE]	–	-30%	–	–	inactive	inactive	inactive	–	–	–	–
COc1ccc(C2CC(=O)c3ccccc3O2)cc1 (centres undefined)	–	–	–	–	inactive	Active	Active	Non-toxic	11.3 g/L	8600 µL⁻¹	–
O=C1CC(c2ccccc2Br)Oc2ccccc21 (centres undefined)	30%	10%	10%	–	inactive	Active	inactive	–	–	–	–
